Compound activity from PubChem BioAssay.
DTT redox prof: compounds producing H2O2 with reducing agent – biochemical, NIH compound library profiling, artefact control for MLSCN library redox annotation, primary screen; activation, % at 10 µM; DTT-dependent redox cycling H2O2, phenol red/HRP absorbance; 100% = 100 µM peroxide control, 0% = buffer; 200,000 compounds, 0.03% hits; AID 878;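 active = activation of at least 50% relative to the plate's high and low controls in the primary single-dose screen; inactive = activation below 50%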;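 note: compound incubated with DTT at 0.8 mM final as the reducing agent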
PfG6PD inh: PfG6PD (Plasmodium falciparum) enzyme inhibition; 350,000 compounds, 0.78% hits; AID 504690; inhibition, % at 20 µM; PfGluPho enzyme, NADPH resazurin-diaphorase fluorescence;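 active = inhibition reaching at least a set limit at 20 µM in the primary screen, cut at about 59% in these data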;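 note: 0% = DMSO wells with substrate and 100% = DMSO wells lacking glucose-6-phosphate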
G6PDH CS: inhibits Leuconostoc G6PDH, flagging false hits in G6PDH-based assays. Purified L. mesenteroides G6PDH, diaphorase/resazurin coupled fluorescence, 45 min. inhibition, % at 5 µM. 200,000 compounds, 0.12% hits. AID 1020
Diaphorase inh: inhibits diaphorase or chemically oxidizes, flagging diaphorase assay artifacts; diaphorase resazurin-to-resorufin fluorescence, NADH, 16 min; bacterial (C. kluyveri) enzyme, not human; inhibition, % at 20 µM; 190,000 compounds, 0.69% hits;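 active = primary screen inhibition at 20 µM above a set limit, cut at about 50% in these data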;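 note: plate controls were DMSO with full reaction for no effect and wells lacking NADH for full effect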
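Test system: diaphorase enzyme from Clostridium kluyveri; amount: diaphorase at 0.14 U/mL in enzyme working solution; detection: fluorescence of resorufin formed from resazurin, Ex 544/Em 590 nm; times: reaction incubation of 16 min at room temperature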
L major viab: reduces viability of Leishmania major promastigotes. resazurin fluorescence viability. inhibition, % at 10 µM. 200,000 compounds, 9% hits. AID 1063;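 note: promastigotes grown with compound for 44 hours at 28 °C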
Diaph act CS: activates diaphorase or chemically reduces, flagging diaphorase assay artifacts; activation factor at 20 µM; 190,000 compounds, 0.005% hits; Diaphorase/resazurin coupled assay, resorufin fluorescence, 16 min; stronger effect = higher value; 1 = vehicle wells, 0 = NADH-free wells;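 active = diaphorase activity raised at least twofold by the compound at 20 µM; inactive = activation factor below 2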
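Assay system: bacterial diaphorase enzyme (C. kluyveri) / Input: enzyme 0.07 U/mL final / Medium: 50 mM HEPES pH 7.4 with 4.542 mM MgCl2, 0.005% Tween 20 / Doses: single compound dose of 20 µM, 1% DMSO final / Incubation: 16 min enzyme reaction, ambient temperature / Signal: fluorescence, excitation 544 nm and emission 590 nm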
Lmaj promast 1uM: L. major promastigote growth inhibition, 1 uM repeat; shares compounds with L major viab; resazurin fluorescence, 48 h; inhibition, % at 1 µM; 1,100 compounds, 13% hits; AID 1258;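 active = inhibition above about 50% in both repeat tests, limit read from the data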
Starred values were filed as active, the others as inactive; . = not tested or not shown. The full list was thinned out, with hits kept by preference. Cut-off read from the data, not from the text of the source, unless noted: active = inhibition above about 50%; inactive = the rest.

SMILES	DTT redox prof	PfG6PD inh	G6PDH CS	Diaphorase inh	L major viab	Diaph act CS	Lmaj promast 1uM
COc1c(/C=N/NC(N)=S)c(C)nn1-c1ccccc1	-0.2	-0.1	-0.7	20.8	57.7*	0.8	-6.4
COc1ccc(/C=C/C(=O)c2ccc(OC)cc2OC)cc1	0.3	16.6	2.5	20.2	25.8	0.8	.
O=C(Cn1c(=O)cnc2ccccc21)Nc1ccccc1N1CCOCC1	.	7.4	.	.	.	.	.
CCOC(=O)CCNC(=O)N1CCCC(CNS(=O)(=O)c2cccs2)C1 (stereo not given)	0.7	-12.4	16.8	-17.6	-6.8	1.2	.
Cc1ccc(NNC(=O)C(O)(c2cccc(C(F)(F)F)c2)c2cccc(C(F)(F)F)c2)cc1	1.1	22.8	-1.1	23.9	70.4*	0.8	-9.0
CCCOc1ccc(S(=O)(=O)NCCCN2CCOCC2)c2ccccc12	1.1	5.9	14.1	10.8	27.8	0.9	.
CCCCCn1c(N2CCOCC2)nc2c1c(=O)n(CC(N)=O)c(=O)n2C	2.0	0.6	8.0	-1.1	-3.7	1	.
O=C1CC(/C=C/c2ccccc2)(C(=O)NC2CCCC2)N1c1ccc(S(=O)(=O)N2CCCC2)cc1 (stereo not given)	-0.2	-2.5	4.0	6.3	39.4	0.9	.
Cc1cc(=O)[nH]c(-c2ccc(C(F)(F)F)cc2)n1	.	4.3	.	.	.	.	.
Cc1nn(CC(=O)c2ccccc2)c(=O)c2nn(-c3ccccc3F)c(C)c12	-0.6	-6.3	-4.3	9.4	2.8	0.9	.
Clc1ccc(CN2C3=NCCCN3c3ccccc32)cc1	-3.7	3.8	9.4	11.3	100.2*	0.9	-10.2
O=C(NCc1csc(-c2cccs2)n1)C1CCCCC1	.	-8.9	.	.	.	.	.
CC(NC(=O)CNC(=O)c1ccco1)c1ccccc1 (stereo not given)	.	-9.8	.	.	.	.	.
COc1ccc(OC)c(-n2c(=S)[nH]c3cc(C(=O)NCCCN4CCCC4=O)ccc3c2=O)c1	2.4	.	-0.5	15.7	0.2	0.8	.
Cc1cc(C(=O)N2CCN(Cc3ccc4c(c3)OCO4)CC2)cs1	-0.9	-2.8	-4.6	8.0	-6.6	0.9	.
COc1ccc(/C=C/C(=O)c2cc(F)ccc2OC(=O)c2ccccc2OC)cc1OC	-0.5	12.1	4.2	26.2	47.8	0.7	.
COc1ccc(Cn2c(-c3ccc(OC)cc3)nc3ccccc32)cc1	0.8	-2.5	-6.6	18.4	61.8*	0.8	63.5*
Cc1cccc(-c2nc(CSCC(=O)N3CCN(c4ccccn4)CC3)c(C)o2)c1	-5.2	35.7	7.4	0.9	3.3	1	.
Cc1cc(C)c2ccc3c(C)c(C)nc3c2[nH]1	1.1	-6.4	-1.9	-9.4	56.3*	1.1	40.2
COc1cc(NC(=O)Cn2nnc(-c3ccncc3)n2)cc(OC)c1	3.4	6.4	5.2	3.9	90.0*	1	-10.3
CC(C)(CN1CCN(Cc2ccccc2)CC1)NS(=O)(=O)c1ccccc1	.	-5.1	.	.	.	.	.
Cc1noc(C)c1C(=O)N1CCc2ccccc21	0.4	3.3	1.4	4.4	-7.3	1	.
O=C(COC(=O)[C@H](Cc1ccccc1)N1C(=O)c2ccccc2C1=O)Nc1ccc2c(c1)OCO2	0.0	14.7	0.3	21.4	99.1*	0.8	-10.6
COc1ccccc1N1CCN(C2CCN(C(=O)c3cccc(F)c3)CC2)CC1	-0.2	-14.1	11.6	23.4	82.0*	0.8	-17.1
O=C1C=C(NCCOC23CC4CC(CC(C4)C2)C3)C2(CCCCC2)O1	0.3	-10.7	3.9	1.2	85.9*	1	19.7
CCOCC(=O)Nc1cc(C(=O)Nc2cc(C)cc(C)c2)ccc1Cl	0.0	.	6.3	21.7	-5.9	0.8	.
COc1cc(CC(=O)Nc2cccc(S(=O)(=O)N(C)c3ccccc3)c2)cc(OC)c1OC	.	-3.5	.	.	.	.	.
O=c1[nH]cc([N+](=O)[O-])cc1Br	5.1	0.6	8.6	9.5	61.4*	0.9	-4.9
CCc1ccc(OCCOCC(O)CNC2CCCC2)cc1 (stereo not given)	-0.7	9.4	4.7	8.8	60.3*	0.9	4.0
